From ChEMBL document CHEMBL1122668, “Synthesis, conformational analysis, and antiarrhythmic properties of 7-benzyl-3-thia-7-azabicyclo[3.3.1]nonan-9-one, 7-benzyl-3-thia-7-azabicyclo[3.3.1]nonane hydroperchlorate, and 7-benzyl-9-phenyl-3-thia-7-azabicyclo[3.3.1]nonan-9-ol hydroperchlorate and derivatives: single-crystal X-ray …” (1984) come the findings set out here.

Structures are written as SMILES. Calls of active or inactive are those of the source. The rule behind the calls is not given here. A value given as a limit tells only on which side of the number the result lay.

For test [1], the species on record is Canis familiaris. Kind of test: Effect of compound on rate of induced ventricular tachycardia (VT) in dog. Format: functional, Canis lupus familiaris, Cardiac ventricle. An outline of the steps:
(§1)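 Dogs with 24-h myocardial infarction under iv sodium pentobarbital (30 mg/kg), six per agent. Drug given as an iv bolus in 50% ethanol at 3 and 6 mg/kg; the reference agent was given iv at 2, 4 and 6 mg/kg. Sustained VT was induced by three paced ventricular beats at 240–390/min, with pacing retried up to 420/min after dosing. Read-outs were VT rate, abolition count and continuous mean arterial pressure.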

For test [2], the species on record is Canis familiaris. In words: Compound was tested for mean blood pressure on induced Ventricular Tachycardia (VT). The class given is functional, Canis lupus familiaris. An outline of the steps:
as §1

Test [3] is described as follows: Compound was evaluated for abolition of ventricular tachycardia (Number/total); 0/6. Format: functional, tissue-based. As to conditions: Cardiac ventricle.
Test [4] is filed under the species Canis familiaris. Kind of test: Compound was evaluated for abolition of ventricular tachycardia (Number/total);+ = slight degree. The class given is functional, organism-based. Particulars: Canis lupus familiaris; Cardiac ventricle. An outline of the steps: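 Dogs with 24-h myocardial infarction, anesthetized with 30 mg/kg iv sodium pentobarbital and given a left thoracotomy. Sustained ventricular tachycardia induced by three paced ventricular beats at 240–390/min. Compound given iv as a bolus in 50% ethanol. Pacing induction attempts repeated after dosing, up to 420/min. Abolition scored as number of dogs/total, with mean arterial pressure monitored.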

Test [5] is filed under the species Canis familiaris. Kind of test: Increase in mean blood pressure on Ventricular Tachycardia (VT); (SL-Slight). Format: functional, Canis lupus familiaris. The gist of the method:
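Pentobarbital-anesthetized dogs with infarction, given the drug intravenously. Mean arterial blood pressure was monitored continuously during ventricular tachycardia induced by three paced ventricular beats.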

Test [6] is filed under the species Canis familiaris. Kind of test: Effect of compound on myocardial conduction abnormal; +++ = marked decrease. Format: functional, organism-based. Particulars: Canis lupus familiaris; Myocardium. An outline of the steps: (§2)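 Pentobarbital-anesthetized dogs (30 mg/kg iv) with 24-h myocardial infarction, heart exposed by left thoracotomy. Recordings: lead II ECG, His bundle electrogram, and endocardial and epicardial electrodes over the infarct (abnormal tissue) plus a noninfarcted posterior epicardial reference (normal tissue). Atrial pacing from 180/min up to second-degree A-V block, before and after iv drug. Read-outs: intra-atrial, A-V nodal, His-Purkinje and ventricular conduction.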

The species named for test [7] is Canis familiaris. Kind of test: Effect of compound on myocardial conduction normal (A-V, I-V); […]. The class given is functional, organism-based. As to conditions: Canis lupus familiaris; Myocardium. An outline of the steps:
as §2

Test [8] is filed under the species Canis familiaris. Kind of test: Compound was evaluated for abolition of ventricular tachycardia (Number/total); + = slight degree. The class given is functional, organism-based. As to conditions: Canis lupus familiaris; Cardiac ventricle.
The species entered for test [9] is Canis familiaris. In words: Effect of compound on myocardial conduction abnormal; No change. Format: functional, organism-based. Particulars: Canis lupus familiaris; Myocardium.
For test [10], the species on record is Canis familiaris. Kind of test: Effect of compound on myocardial conduction normal (A-V, I-V); No change. Format: functional, organism-based. As to conditions: Canis lupus familiaris; Myocardium.
The species named for test [11] is Canis familiaris. Kind of test: Effect of compound on myocardial conduction abnormal; ++ = moderate decrease. The class given is functional, organism-based. Particulars: Canis lupus familiaris; Myocardium.

As for `[O-][Cl+3]([O-])([O-])O.c1ccc(CN2CC3CSCC(C3)C2)cc1`, the Rate in the test filed under Canis familiaris [1] amounted to 250. The Mean blood pressure in the test listed under Canis familiaris [2] was found to be 112 mmHg.

`CCN(CC)CC(=O)Nc1c(C)cccc1C` [LIDOCAINE] displayed a Rate in the test listed under Canis familiaris [1] of 315. In the test filed under Canis familiaris [2], the Mean blood pressure worked out at 95 mmHg. Besides, the Ratio result in test [3] was “inactive”.

Consider `OC1(c2ccccc2)C2CSCC1CN(Cc1ccccc1)C2.[O-][Cl+3]([O-])([O-])O` (stereo not given), for which, in the test filed under Canis familiaris [4], the Abolition result is recorded as “slight degree”. The compound further had a Mean blood pressure in the test listed under Canis familiaris [5] of less than 10%. The Effect result in the test listed under Canis familiaris [6] and in the test listed under Canis familiaris [7] was “marked decrease” throughout.

As to `O=C1C2CSCC1CN(Cc1ccccc1)C2` [listing 1 of 2 here], in the test filed under Canis familiaris [8], the Abolition entry is recorded as “slight degree”. Moreover, the “Change in myocardial conduction” value in the test filed under Canis familiaris [9] and in the test listed under Canis familiaris [10] was “inactive” throughout. The Effect result in the test filed under Canis familiaris [11] is given as “moderate decrease”.

The compound `O=C1C2CSCC1CN(Cc1ccccc1)C2.[O-][Cl+3]([O-])([O-])O` returned a Mean blood pressure in the test filed under Canis familiaris [5] of 15%.

`O=C1C2CSCC1CN(Cc1ccccc1)C2` [listing 2 of 2 here] registered a Mean blood pressure in the test filed under Canis familiaris [5] of less than 10%.
